Laboratory results: ChEMBL document CHEMBL1138602, “Discovery of sodium 6-[(5-chloro-2-{[(4-chloro-2-fluorophenyl)methyl]oxy}phenyl)methyl]-2-pyridinecarboxylate (GSK269984A) an EP(1) receptor antagonist for the treatment of inflammatory pain” (Bioorg Med Chem Lett, 2009)

Experiments:
[1] = target: T1, Prostaglandin E2 receptor EP1 subtype (Homo sapiens, UniProt P34995); assay: Antagonist activity at human recombinant EP1 receptor expressed in CHO cells assessed as luciferase activity by Schild assay; format: functional, cell-based; conditions: read-out: pA2 (converted)
T1 sequence (P34995 whole entry): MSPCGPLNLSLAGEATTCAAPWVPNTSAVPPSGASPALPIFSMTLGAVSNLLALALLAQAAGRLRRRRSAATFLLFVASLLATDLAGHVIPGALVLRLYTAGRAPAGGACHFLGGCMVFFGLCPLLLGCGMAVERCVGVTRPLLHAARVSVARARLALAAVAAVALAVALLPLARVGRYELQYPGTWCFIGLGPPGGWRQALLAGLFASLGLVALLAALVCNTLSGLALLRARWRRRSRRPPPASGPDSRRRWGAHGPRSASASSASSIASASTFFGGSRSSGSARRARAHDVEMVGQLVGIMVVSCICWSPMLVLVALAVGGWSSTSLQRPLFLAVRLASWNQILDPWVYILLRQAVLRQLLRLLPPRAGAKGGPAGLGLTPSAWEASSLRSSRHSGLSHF

Cytochrome P450 2C9 = Cytochrome P450 2C9 (Homo sapiens, UniProt P11712); assay: Inhibition of human CYP2C9; format: ADME
Chain of Cytochrome P450 2C9 (P11712 whole entry): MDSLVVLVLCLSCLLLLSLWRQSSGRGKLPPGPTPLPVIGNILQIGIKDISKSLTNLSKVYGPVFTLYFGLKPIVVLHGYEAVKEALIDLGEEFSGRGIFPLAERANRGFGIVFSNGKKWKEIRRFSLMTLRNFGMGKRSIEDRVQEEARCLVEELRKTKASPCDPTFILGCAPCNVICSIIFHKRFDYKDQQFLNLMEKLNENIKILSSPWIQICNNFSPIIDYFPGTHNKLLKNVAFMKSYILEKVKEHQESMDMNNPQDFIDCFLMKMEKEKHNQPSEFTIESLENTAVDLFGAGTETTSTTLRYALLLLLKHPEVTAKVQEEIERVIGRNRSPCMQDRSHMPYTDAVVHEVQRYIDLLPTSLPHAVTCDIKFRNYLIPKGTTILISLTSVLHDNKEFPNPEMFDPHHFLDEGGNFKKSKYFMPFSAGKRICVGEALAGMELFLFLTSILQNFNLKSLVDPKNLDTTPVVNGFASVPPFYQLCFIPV
In short: (§1)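 Inhibition of metabolism of fluorometric substrates (Cypex protocol); IC50 values are the mean of three experiments ± standard deviation.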

[2] = Ratio of drug level in brain to blood in complete Freund's adjuvant induced rat inflammatory pain model at 10 mg/kg, po bid for 5 days measured after 1 hr on day 5
[3] = Ratio of drug level in brain to blood in complete Freund's adjuvant induced rat inflammatory pain model at 3 mg/kg, po bid for 5 days measured after 1 hr on day 5
[4] = Intrinsic clearance in cynomolgus monkey hepatocytes measured per gram of liver at 0.15 to 0.2 X 10^6 cells/ml cell density; format: ADME, cell-based, Macaca fascicularis, Hepatocyte
In short: (§2)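 Intrinsic clearance in hepatocytes expressed as mL/min/g liver. Cell densities were 0.15–0.2 × 10^6 cells/mL or 0.54–0.7 × 10^6 cells/mL.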

[5] = Intrinsic clearance in cynomolgus monkey hepatocytes measured per gram of liver at 0.54 to 0.7 X 10^6 cells/ml cell density; format: ADME, cell-based, Macaca fascicularis, Hepatocyte; in short: as §2
Hepatocyte = assay: Intrinsic clearance in human hepatocytes measured per gram of liver at 0.15 to 0.2 X 10^6 cells/ml cell density; format: ADME, cell-based; in short: as §2
[6] = Permeability from apical to basolateral side of dog MDCK2 cells over expressing MDR1 after 1 hr; format: ADME, cell-based, Canis lupus familiaris, MDCK-II; conditions: MDCK-MDR1, read-out: permeability
In short: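 MDCKII-MDR1 Pgp permeability assay; apical-to-basolateral Pexact permeability in nm/s, with efflux ratio also determined.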

[7] = target: Prostaglandin E2 receptor EP2 subtype (Homo sapiens, UniProt P43116); assay: Inhibition of EP2 receptor
Chain of Prostaglandin E2 receptor EP2 subtype (P43116 whole entry): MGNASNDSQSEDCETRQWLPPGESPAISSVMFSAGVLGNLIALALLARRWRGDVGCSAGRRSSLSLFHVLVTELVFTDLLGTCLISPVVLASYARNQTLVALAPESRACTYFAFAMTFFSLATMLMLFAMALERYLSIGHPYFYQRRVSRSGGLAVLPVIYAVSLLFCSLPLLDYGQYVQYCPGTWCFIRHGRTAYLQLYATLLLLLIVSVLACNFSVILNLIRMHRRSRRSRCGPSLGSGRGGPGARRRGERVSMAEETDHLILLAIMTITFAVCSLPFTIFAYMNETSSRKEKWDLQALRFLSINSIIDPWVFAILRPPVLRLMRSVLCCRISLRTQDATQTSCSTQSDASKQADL

[8] = target: T2, Prostaglandin E2 receptor EP3 subtype (Homo sapiens, UniProt P43115); assay: Inhibition of EP3 receptor by FLIPR assay
T2 sequence (P43115 whole entry): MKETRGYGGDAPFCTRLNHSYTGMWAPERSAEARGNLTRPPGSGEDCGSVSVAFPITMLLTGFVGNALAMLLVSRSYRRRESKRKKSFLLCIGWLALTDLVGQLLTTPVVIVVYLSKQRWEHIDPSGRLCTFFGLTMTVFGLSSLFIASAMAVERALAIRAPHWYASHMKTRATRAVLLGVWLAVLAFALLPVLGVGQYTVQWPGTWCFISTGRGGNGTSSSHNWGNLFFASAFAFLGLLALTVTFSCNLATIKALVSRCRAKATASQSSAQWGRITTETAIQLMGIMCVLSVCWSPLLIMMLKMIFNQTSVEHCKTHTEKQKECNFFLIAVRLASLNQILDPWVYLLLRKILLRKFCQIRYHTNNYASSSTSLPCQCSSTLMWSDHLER

[9] = target: Prostaglandin G/H synthase 1 (Homo sapiens, UniProt P23219); assay: Inhibition of COX1
Chain of Prostaglandin G/H synthase 1 (P23219 whole entry): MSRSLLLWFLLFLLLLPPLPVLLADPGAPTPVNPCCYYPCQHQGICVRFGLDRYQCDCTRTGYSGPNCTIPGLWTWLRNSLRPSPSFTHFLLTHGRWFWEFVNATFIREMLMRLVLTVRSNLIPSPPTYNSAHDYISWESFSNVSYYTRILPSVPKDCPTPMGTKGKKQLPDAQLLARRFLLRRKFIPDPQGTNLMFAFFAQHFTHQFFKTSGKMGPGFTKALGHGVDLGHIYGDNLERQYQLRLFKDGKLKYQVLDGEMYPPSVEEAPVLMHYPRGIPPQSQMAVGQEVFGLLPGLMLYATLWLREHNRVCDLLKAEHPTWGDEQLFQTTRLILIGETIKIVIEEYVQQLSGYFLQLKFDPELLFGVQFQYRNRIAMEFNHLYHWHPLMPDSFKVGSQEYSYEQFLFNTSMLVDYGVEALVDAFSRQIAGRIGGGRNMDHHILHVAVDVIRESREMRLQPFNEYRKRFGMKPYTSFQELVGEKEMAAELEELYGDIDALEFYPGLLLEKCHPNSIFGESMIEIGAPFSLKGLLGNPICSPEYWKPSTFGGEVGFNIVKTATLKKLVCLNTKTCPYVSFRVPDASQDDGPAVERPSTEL

[10] = target: Prostaglandin E2 receptor EP4 subtype (Homo sapiens, UniProt P35408); assay: Inhibition of EP4 receptor
Chain of Prostaglandin E2 receptor EP4 subtype (P35408 whole entry): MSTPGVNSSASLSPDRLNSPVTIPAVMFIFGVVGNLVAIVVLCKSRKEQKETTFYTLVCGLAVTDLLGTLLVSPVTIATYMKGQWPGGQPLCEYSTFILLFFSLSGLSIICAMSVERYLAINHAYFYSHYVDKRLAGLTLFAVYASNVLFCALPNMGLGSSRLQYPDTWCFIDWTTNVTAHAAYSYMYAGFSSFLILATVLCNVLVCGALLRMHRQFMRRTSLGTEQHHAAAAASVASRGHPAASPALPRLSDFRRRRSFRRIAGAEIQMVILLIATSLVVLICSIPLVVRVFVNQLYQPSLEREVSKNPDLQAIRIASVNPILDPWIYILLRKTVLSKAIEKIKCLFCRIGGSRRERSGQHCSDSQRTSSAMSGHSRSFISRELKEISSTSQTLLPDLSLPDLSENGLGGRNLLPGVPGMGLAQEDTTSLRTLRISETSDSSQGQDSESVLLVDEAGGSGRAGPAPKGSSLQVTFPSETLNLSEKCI

Rattus norvegicus = assay: Antianalgesic activity against complete Freund's adjuvant induced inflammatory pain in rat assessed as reversal of hypersensitivity dosed as po bid for 5 days measured after 1 hr on day 5; format: functional
Cytochrome P450 3A4 = Cytochrome P450 3A4 (Homo sapiens, UniProt P08684); assay: Inhibition of human CYP3A4; format: ADME; in short: as §1
Chain of Cytochrome P450 3A4 (P08684 whole entry): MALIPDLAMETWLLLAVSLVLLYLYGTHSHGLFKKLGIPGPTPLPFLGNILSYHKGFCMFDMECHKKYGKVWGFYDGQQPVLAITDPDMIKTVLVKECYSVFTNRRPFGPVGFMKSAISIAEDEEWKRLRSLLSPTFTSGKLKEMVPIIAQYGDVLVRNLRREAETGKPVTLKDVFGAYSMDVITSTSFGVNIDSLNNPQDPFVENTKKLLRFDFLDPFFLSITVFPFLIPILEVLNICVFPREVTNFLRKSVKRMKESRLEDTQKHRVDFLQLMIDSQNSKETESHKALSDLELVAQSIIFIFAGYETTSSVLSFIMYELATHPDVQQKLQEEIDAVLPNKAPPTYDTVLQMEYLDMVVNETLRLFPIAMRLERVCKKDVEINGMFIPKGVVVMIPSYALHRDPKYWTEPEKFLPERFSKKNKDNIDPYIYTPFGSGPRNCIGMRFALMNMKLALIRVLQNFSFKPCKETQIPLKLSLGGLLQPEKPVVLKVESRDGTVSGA

[11] = Drug level in blood of complete Freund's adjuvant-induced rat inflammatory pain model at 1 mg/kg, po administered after 23 hrs of adjuvant challenge measured after 1 hr; format: ADME, organism-based; set-up: dose 1 mg/kg, route oral; conditions: read-out: Drug uptake
In short: (§3)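 CFA rat study: oral doses of 1, 3 or 10 mg/kg given 23 h after intraplantar adjuvant, samples 1 h post-dose. Blood values are the mean from seven animals. Brain values are the mean from three animals.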

[12] = Drug level in blood of complete Freund's adjuvant-induced rat inflammatory pain model at 3 mg/kg, po administered after 23 hrs of adjuvant challenge measured after 1 hr; format: ADME, organism-based; set-up: dose 3 mg/kg, route oral; conditions: read-out: Drug uptake; in short: as §3
[13] = Drug level in brain of complete Freund's adjuvant-induced rat inflammatory pain model at 1 mg/kg, po administered after 23 hrs of adjuvant challenge measured after 1 hr; format: ADME, organism-based; set-up: dose 1 mg/kg, route oral; conditions: read-out: Drug uptake; in short: as §3
[14] = Drug level in mouse brain at 0.5 mg/kg/hr administered by infusion for 12 hrs; format: ADME, organism-based; conditions: intravenous, read-out: Drug uptake
In short: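 Steady-state 12 h infusion at 5 mL/kg/h to reach a target dose of 0.5 mg/kg/h; blood and brain concentrations measured. Data are the mean from three animals.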

[15] = Ratio of drug level in brain to blood of rat at 0.5 mg/kg/hr administered by infusion for 12 hrs; conditions: brain and blood, intravenous
[16] = Drug level in rat brain at 0.5 mg/kg/hr administered by infusion for 1 hrs; format: ADME, organism-based; conditions: intravenous, read-out: Drug uptake
In short: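 Rat given a 1 h infusion; blood and brain concentrations measured.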

[17] = Ratio of drug level in brain to blood of rat at 0.5 mg/kg/hr administered by infusion for 1 hrs; conditions: brain and blood, intravenous
[18] = Ratio of drug level in brain to blood of Landrace pig at 0.5 mg/kg/hr administered by infusion for 1 hrs; conditions: brain and blood, intravenous
[19] = Volume of distribution at steady state in Sprague-Dawley rat at 1 mg/kg administered by intravenous infusion for 1 hr; format: ADME, organism-based; set-up: dose 1 mg/kg, route intravenous; conditions: in vivo, read-out: Vdss
[20] = Oral bioavailability in Sprague-Dawley rat at 3 mg/kg; format: ADME, organism-based; conditions: in vivo
In short: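 Single oral dose of 3 mg/kg in 1% (w/v) methylcellulose vehicle. Rats were male Sprague-Dawley; dogs were beagle. Bioavailability (Fpo) determined.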

[21] = Clearance in cynomolgus monkey blood at 1 mg/kg administered by intravenous infusion for 1 hr; format: ADME, organism-based, Macaca fascicularis; set-up: dose 1 mg/kg, route intravenous
In short: (§4)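 Intravenous administration as a 1 h infusion of a 1 mg/kg dose. Rats were male Sprague-Dawley; dogs were beagle; monkeys were cynomolgus. Blood clearance, Vss and half-life determined.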

[22] = Volume of distribution at steady state in cynomolgus monkey at 1 mg/kg administered by intravenous infusion for 1 hr; format: ADME, organism-based, Macaca fascicularis; set-up: dose 1 mg/kg, route intravenous; conditions: in vivo, read-out: Vdss
[23] = Half life in cynomolgus monkey at 1 mg/kg administered by intravenous infusion for 1 hr; format: ADME, organism-based, Macaca fascicularis; set-up: dose 1 mg/kg, route intravenous; conditions: in vivo; in short: as §4

`O=C([O-])c1cccc(Cc2cc(Cl)ccc2OCc2ccc(Cl)cc2F)n1.[Na+]` showed a Kb [1] of 0.00794 µM, an IC50 (Cytochrome P450 2C9) of 8 µM and a Kp at 1 h [2] of 0.41. It also gave a Kp at 1 hr [3] of 0.34, a CL [4] of 4.8 mL/min/g and a CL [5] of 2.7 mL/min/g. For the same compound, the CL (Hepatocyte) was 3.7 mL/min/g, the Papp A→B at 1 h [6] was 70 ×10⁻⁶ cm/s and the IC50 [7] was 1.58 µM. It also gave a pKi [8] of 5.9, an IC50 [9] greater than 31.6 µM and an IC50 [10] greater than 10 µM. It also gave an ED50 (Rattus norvegicus) of 3 mg/kg, an IC50 (Cytochrome P450 3A4) of no less than 100 µM and a concentration at 1 h [11] of 144 nM. It also gave a concentration at 1 h [12] of 415 nM, a concentration at 1 h [13] of 60 nM and a concentration at 12 h [14] of 56 nM. It also gave a Kp at 12 h [15] of 0.24, a concentration at 1 h [16] of 374 nM and a Kp at 1 h [17] of 0.21. The Kp at 1 h [18] was 0.27, the Vd [19] was 2.1 L/kg and the bioavailability [20] was 94%. It also gave a clearance [21] of 41 mL/min/kg, a Vd [22] of 0.6 L/kg and a half-life [23] of 36 min.
